PERK inh – human PERK inhibition, primary cell-based screen | AID 1416 | 220,000 tested, 0.17% active | CHO PERK-DD fusion, SEAP luminescence translation reporter | inhibition, % at 5.6 µM;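 active = inhibition above the mean inhibition of all tested compounds plus 3 SD, set separately per screening campaign, cut at about 2.9% in these data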;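 also: PERK kinase domain activated by AP20187 dimerizer at 100 nM; 0% = DMSO with dimerizer and 100% = rapamycin at 8.4 µM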
Insulin prom inh – TRM-6 insulin promoter activity inhibition; TRM-6 cells (human fetal islet line), insulin promoter-eGFP reporter, imaging; reporter expression induced with tamoxifen; inhibition, % at 2 µM; 130,000 tested, 0.9% active;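 active = inhibition above the mean plus 3 SD, with well images judged a real hit on visual review, cut at about 60% in these data, passing the limit was not always enough; inconclusive = inhibition over the cutoff but images rejected on review; inactive = inhibition not above the cutoff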
Dynein cargo inh – dynein cargo transport inhibition; z-score, hits read low; 220,000 tested, 0.47% active; 3617.4 mouse cells, GR-EGFP nuclear translocation imaging; test concentration mostly 20 µM; stimulated with dexamethasone, 1 µM; active compounds read low; AID 1381;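 active = plate z-score of nuclear minus cytoplasmic receptor signal below a set negative limit, without overly bright fluorescence or cell loss, cut at about -3.5 in these data, passing the limit was not always enough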;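 also: z-score of nuclear minus cytoplasmic ring GR-EGFP intensity difference per well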
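medium = tetracycline-free induction medium containing charcoal-stripped FBS | probe or stimulus = dexamethasone, 1.0 µM final | timing = 48 h induction, then 1 h compound, then 30 min agonist, 37 °C | detection = automated 10x imaging of fixed Hoechst-stained cells | read-out basis = nuclear versus cytoplasmic GR-EGFP signal, averaged per well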
Ins promoter up – MIN6 insulin promoter up-regulation; MIN6 insulin promoter-GFP reporter, high-content imaging; active compounds read high; z-score at 5 µM; 190,000 tested, 0.3% active;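 active = z-score above 3 at 5 µM with at least 500 cells counted in the well; inconclusive = wells under 500 cells, flagged as cytotoxic or low count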
Autophagy mod – autophagy modulation, high-content screen | MEF GFP-LC3 puncta imaging; test concentration mostly 10 µM | calls only at 10 µM (by protocol) | AID 463193 | 190,000 tested, 0.98% active;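 active = percentage of spot-positive cells more than 3 SD above its plate mean, without a fluorescence outlier flag or 80% toxicity; inconclusive = no clear call, values can overlap the other calls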;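 also: spot-positive cell cutoff set from DMSO-treated cells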
* marks the source's active call; other numbers are inactive results; i = inactive; u = inconclusive; x = no result given; + = active, no number. An excerpt weighted towards active compounds, which were near 2.1% of everything screened.

SMILES	PERK inh	Insulin prom inh	Dynein cargo inh	Ins promoter up	Autophagy mod
NC(=O)Nc1ccccc1C(=O)N1CCC(O)(c2ccc(Cl)cc2)CC1	-0.2	-31.2	-0.98	-0.28	i
CCN(C(=O)COC(=O)c1ccc(Br)o1)C1CCCCC1	0.0	14.3	0.426	-0.21	i
Cc1c(C(c2ccc([N+](=O)[O-])cc2)c2c(C)n(C)n(-c3ccccc3)c2=O)c(=O)n(-c2ccccc2)n1C	0.5	x	0.365	4.14*	i
Clc1ccccc1-c1nnc(-c2ccc3c(c2)OCO3)o1	0.4	25.0	-0.174	1.02	i
Cc1csc2c(=O)sc(NC(=O)c3ccc(F)cc3Cl)nc12	-0.8	x	2.68	0.32	x
COC(=O)CN1C(=S)N(c2ccc(OC)cc2)C(=O)/C1=C/c1cccs1	-0.2	-37.8	-0.577	0.55	i
O=C(NCc1cccs1)C1CCCN1C(=O)Nc1ccc(F)cc1 (stereo not given)	1.4	x	-0.587	0.44	x
Cn1c(=O)c2c(nc(N3CCNCC3)n2Cc2cccc3ccccc23)n(C)c1=O	-0.8	x	-0.794	-0.55	+
Cc1cnc(NC(=O)CCCc2nc3ccccc3s2)s1	0.1	2.9	-0.422	-0.37	+
COc1cccc(-c2noc(-c3ccoc3C)n2)c1	3.1*	x	-1.08	-0.17	i
CCCc1n[nH]c2c1C(=O)C(C(=O)OC)C(C)(C)C2 (stereo not given)	1.3	30.4	-0.273	3.65*	i
O=C(CCSc1nnc(-c2ccncc2)o1)Nc1cccc2ccccc12	-0.3	0.0	0.422	x	i
O=C(CN1CCCC1)Nc1ccc(-c2nc3cc(NC(=O)CN4CCCC4)ccc3o2)cc1	-0.6	24.1	0.729	-0.29	+
C=CCN1C(=O)/C(=C2/Sc3ccc(OC)cc3N2C)SC1=NCc1ccccc1	2.3	x	0.0991	1.04	+
COc1ccc(NC(=O)CSc2nc(N)c(C#N)cc2C#N)cc1	-1.4	-27.0	-0.0793	x	i
O=C(CCS(=O)(=O)c1ccc(Br)cc1)N1CCN(c2ccccc2)CC1	-1.5	x	-0.254	0.26	+
CCOc1ncccc1C(=O)OCC(=O)c1ccccc1Br	0.3	-33.3	-0.359	-0.33	i
Cc1cccc(N/C=C/c2onc(C)c2[N+](=O)[O-])c1	2.2	35.7	-0.848	0.83	+
CCOCCCn1c(=S)[nH]c2ncccc2c1=O	0.5	100.0*	-0.47	0.28	i
CCc1nnc(NC(=O)CSc2nnc(Cc3cc(=O)[nH]c(=O)[nH]3)n2-c2cccc(OC)c2)s1	0.0	-77.8	0.05	0.3	i
Cc1cc(NCCN2CCOCC2)n2nc(C)c(-c3ccccc3)c2n1	-0.5	-343.8	-0.148	-0.46	i
CN1CCN(S(=O)(=O)c2ccc(Cc3ccc(S(=O)(=O)N4CCN(C)CC4)cc3)cc2)CC1	-0.6	x	3.34	-0.74	+
Cc1cc(NC(=O)c2ccc(S(=O)(=O)N3CCCC3)cc2)nc2c1c(=O)oc1ccccc12	-1.6	-92.6	0.244	x	+
Cc1c(-c2ccnc3cc(C(=O)O)nn23)cnn1C	0.5	-38.5	-0.086	-0.32	+
CC(=O)OC(C(=O)NCc1ccco1)c1cccnc1 (stereo not given)	0.3	76.3*	0.754	0.02	i
SMILES	PERK inh	Insulin prom inh	Dynein cargo inh	Ins promoter up	Autophagy mod
CC(C)(C)c1ccc(NC(=O)c2ccsc2)cc1	0.8	x	1.39	0.33	x
CCCCN(CCCC)C(=O)c1nsnc1-c1ccccc1O	-0.2	-17.9	-0.556	0.71	i
CC(=O)c1cccc(NC(=O)C(=O)Nc2cccc3ccccc23)c1	0.6	x	-0.0671	-0.04	i
CCn1nc(C(=O)OCC(=O)NCC(C)C)c2ccccc2c1=O	-0.4	x	1.02	-0.33	+
O=C(NCCN1CCOCC1)NC1(C(F)(F)F)Oc2ccc(Cl)cc2O1 (stereo not given)	1.1	-117.9	-0.067	0.08	i
CCc1nc(NCCN2CCOCC2)c2oc3ccccc3c2n1	-0.8	84.6*	-0.128	0.29	i
Nc1ncc(Br)cc1N=Cc1ccccc1	0.5	75.8*	-0.155	-0.38	i
CNC(=O)Nc1cccc(C(F)(F)F)c1	1.2	81.2*	-0.463	0.54	i
CCN1/C(=C2\OC(=S)N(C)C2=O)Sc2ccccc21	-0.4	x	0.678	1.69	+
CC(C)n1c(O)c(N=Nc2ccc(Cl)nn2)c2ccccc21	0.5	-93.5	-0.993	0.59	+

Compound activity deposited in PubChem by several laboratories.
